Laboratory results published in article PMC10424182 (Journal of Medicinal Chemistry, 2023).
Read-outs that look alike come from different tables or passages of the source.

Tests used:
Assay type in all cases: binding
[1] = biological target: T1, AD brain homogenates (mixed 3R/4R-tau) (Homo sapiens, UniProt P10636); assay: Competition
[2] = biological target: T2, PSP brain homogenates (4R-tau aggregates) (Homo sapiens, UniProt P10636); assay: Competition
Method in brief: (§1)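 Post-mortem human brain homogenate in PBS pH 7.0, 100 μg tissue/mL final, with ~1 nM tritiated radioligand and unlabelled test compound at 0.1–1000 nM (0.25% DMSO final for non-Enamine compounds). Incubated 60 min at room temperature, then GF/B filtration, four PBS washes and scintillation counting. Full inhibition was taken as counts displaced by 1 μM unlabelled radioligand. Triplicates at each concentration.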

[3] = biological target: T1, AD brain homogenates (mixed 3R/4R-tau); assay: Competition; remark: listed apart in the source
[4] = biological target: T1, AD brain homogenates (mixed 3R/4R-tau); assay: Competition; remark: listed apart in the source
[5] = biological target: T2, PSP brain homogenates (4R-tau aggregates); assay: Competition; remark: listed apart in the source
Method in brief: as §1

[6] = biological target: T3, CBD brain homogenates (4R-tau aggregates) (Homo sapiens, UniProt P10636); assay: Competition
T3 sequence (P10636 1-441 isoform P10636-8): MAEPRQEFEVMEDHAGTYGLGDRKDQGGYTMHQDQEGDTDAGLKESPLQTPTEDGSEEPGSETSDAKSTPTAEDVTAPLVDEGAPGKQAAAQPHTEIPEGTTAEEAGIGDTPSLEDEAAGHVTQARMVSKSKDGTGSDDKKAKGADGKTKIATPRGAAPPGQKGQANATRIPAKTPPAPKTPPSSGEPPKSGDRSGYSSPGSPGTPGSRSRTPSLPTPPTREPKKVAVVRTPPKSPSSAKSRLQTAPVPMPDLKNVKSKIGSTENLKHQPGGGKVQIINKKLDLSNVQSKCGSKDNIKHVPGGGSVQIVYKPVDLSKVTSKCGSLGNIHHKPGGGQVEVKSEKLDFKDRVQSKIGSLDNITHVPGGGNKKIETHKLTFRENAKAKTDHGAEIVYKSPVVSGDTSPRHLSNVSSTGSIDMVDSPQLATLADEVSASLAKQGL
Method in brief: as §1

[7] = biological target: aggregated amyloid-beta (Aβ) in AD tissue (Homo sapiens, UniProt P05067); assay: Competition
Sequence of aggregated amyloid-beta (Aβ) in AD tissue (P05067 672-713): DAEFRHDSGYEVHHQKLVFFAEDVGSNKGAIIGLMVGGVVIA
Method in brief: as §1

[8] = biological target: T3, CBD brain homogenates (4R-tau aggregates); assay: Competition; remark: listed apart in the source
Method in brief: as §1

[9] = biological target: T2, PSP brain homogenates (4R-tau aggregates); assay: Competition; remark: listed apart in the source
Method in brief: as §1

[10] = biological target: T1, AD brain homogenates (mixed 3R/4R-tau); assay: Single concentration; conditions: 300 nM unlabeled compound
[11] = biological target: T2, PSP brain homogenates (4R-tau aggregates); assay: Single concentration; conditions: 300 nM unlabeled compound
Method in brief: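 A PSP homogenate (100 μg tissue/mL) was run with ~1 nM [3H]-ligand as in the Ki assay, with a single 300 nM test compound, 60 min at room temperature, then filtered and counted. 0% was specific binding with no competitor; 100% was nonspecific binding at 1 μM unlabelled radioligand. The % value is […] divided by the 0%−100% count difference, ×100. Run in triplicate.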

[12] = biological target: T1, AD brain homogenates (mixed 3R/4R-tau); assay: Competition; remark: listed apart in the source
[13] = biological target: T2, PSP brain homogenates (4R-tau aggregates); assay: Competition; remark: listed apart in the source
Method in brief: as §1

[14] = biological target: T3, CBD brain homogenates (4R-tau aggregates); assay: Competition; remark: listed apart in the source
Method in brief: as §1

T1 sequence (P10636 623-758 limits assumed): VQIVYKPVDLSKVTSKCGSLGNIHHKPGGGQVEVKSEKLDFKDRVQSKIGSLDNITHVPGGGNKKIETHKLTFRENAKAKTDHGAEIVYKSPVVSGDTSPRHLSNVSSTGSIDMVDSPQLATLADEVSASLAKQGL
T2 sequence (P10636 1-441 isoform P10636-8): as the sequence (P10636 1-441 isoform P10636-8) above

Row | Structure (SMILES) | Ki [1] | Ki [2] | Ki [4] | Ki [5] | Ki [8] | other results
1 | O=C1CCN(c2ncc(-c3cc4ccccc4[nH]3)cn2)CCN1 [Compound 19] | 21 nM | 22 nM |  |  |  | 
2 | Fc1ccc2cc(-c3cnc(N4CCOCC4)nc3)[nH]c2c1 [Compound 21, 4-(5-(6-fluoro-1H-indol-2-yl)pyrimidin-2-yl)morpholine] |  |  | 270 nM | 270 nM | 230 nM | Ki [3]: 100 nM; Ki [6]: 110 nM; Ki [7]: 62 ± 3 nM; Ki [9]: 93 nM
3 | O[C@@H]1CCN(c2ccc(-c3cc4ccc(F)cc4[nH]3)cn2)C1 [Compound 20] | 18 nM | 18 nM |  |  |  | 
4 | Fc1ccc(-c2ccc3c(c2)[nH]c2ccncc23)cn1 [Tauvid] | > 1000 nM | > 1000 nM |  |  |  | 
5 | Nc1c(F)ccc2cnc(-n3ccc4ccncc43)cc12 [MK-6240] | 96 nM | 315 nM |  |  |  | 
6 | Oc1cccc2sc(-c3cnc(N4CCC(O)CC4)nc3)cc12 [Compound 6] | 12 nM | 22 nM |  |  |  | inhibition of [^3H]1, AD tissue [10]: > 65%; inhibition of [^3H]1, PSP tissue [11]: > 65%
7 | CNc1ccc(/C=C/C=C/c2nc3ccc(OCC(O)CF)cc3s2)cn1 (centres unmarked) [PM-PBB3, reference compound] | 15 nM | 18 nM | 7930 nM | > 10000 nM | 1540 nM | 
8 | OCC1CCN(c2ccc(-c3cc4cc(O)ccc4[nH]3)c(F)n2)CC1 [CBD-2115, 2-(2-fluoro-6-(4-(hydroxymethyl)piperidin-1-yl)pyridin-3-yl)-1H-indol-5-ol] | 745 nM | 520 nM |  |  |  | Ki [12]: 7140 nM; Ki [13]: > 10000 nM; Ki [14]: 2930 nM
9 | Fc1cc(-c2ccc3c(n2)[nH]c2ccncc23)ccn1 [PI-2620] | 58 nM | 89 nM |  |  |  | 
10 | OC1CCN(c2ncc(-c3cc4ccc(F)cc4[nH]3)cn2)CC1 [Compound 1, 1-(5-(6-fluoro-1H-indol-2-yl)pyrimidin-2-yl)piperidin-4-ol] |  |  | 270 nM | 250 nM | 210 nM | Ki [3]: 80 nM; Ki [6]: 71 nM; Ki [7]: 142 ± 5 nM; Ki [9]: 95 nM
